Data on one compound can be found in PubChem BioAssay AID652202 (Vanderbilt Specialized Chemistry Center, 2013).

The assay deals with Metabotropic glutamate receptor 3 (Rattus norvegicus) (UniProt P31422). The experiment in a line: glutamate potency shift at rat mGlu3 – cell-based, TRex293, Galpha15, Fluo4 calcium, selectivity assay for mGlu5 silent allosteric modulator project (AID 652202). Conditions: TRex293 rmGlu3+Galpha15, Fluo4 calcium mobilization. In a few lines:
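Test system: TRex293 cells with rat mGlu3 and Galpha15 / Medium: HBSS/HEPES/probenecid buffer, pH 7.4 / Also added: glutamate, 10 nM–1 mM / Doses: compound at 10 µM, 1% DMSO / Times: Fluo4-AM loading 60 min at 37 °C, glutamate added at 80 s / Signal: Fluo4 calcium fluorescence / Measure: modulation of glutamate concentration-response by compound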

Each structure is given as a SMILES string. The source made the active and inactive calls. No rule for the calls is given here.

Sequence of Metabotropic glutamate receptor 3 (Rattus norvegicus) (P31422 whole entry, looked up): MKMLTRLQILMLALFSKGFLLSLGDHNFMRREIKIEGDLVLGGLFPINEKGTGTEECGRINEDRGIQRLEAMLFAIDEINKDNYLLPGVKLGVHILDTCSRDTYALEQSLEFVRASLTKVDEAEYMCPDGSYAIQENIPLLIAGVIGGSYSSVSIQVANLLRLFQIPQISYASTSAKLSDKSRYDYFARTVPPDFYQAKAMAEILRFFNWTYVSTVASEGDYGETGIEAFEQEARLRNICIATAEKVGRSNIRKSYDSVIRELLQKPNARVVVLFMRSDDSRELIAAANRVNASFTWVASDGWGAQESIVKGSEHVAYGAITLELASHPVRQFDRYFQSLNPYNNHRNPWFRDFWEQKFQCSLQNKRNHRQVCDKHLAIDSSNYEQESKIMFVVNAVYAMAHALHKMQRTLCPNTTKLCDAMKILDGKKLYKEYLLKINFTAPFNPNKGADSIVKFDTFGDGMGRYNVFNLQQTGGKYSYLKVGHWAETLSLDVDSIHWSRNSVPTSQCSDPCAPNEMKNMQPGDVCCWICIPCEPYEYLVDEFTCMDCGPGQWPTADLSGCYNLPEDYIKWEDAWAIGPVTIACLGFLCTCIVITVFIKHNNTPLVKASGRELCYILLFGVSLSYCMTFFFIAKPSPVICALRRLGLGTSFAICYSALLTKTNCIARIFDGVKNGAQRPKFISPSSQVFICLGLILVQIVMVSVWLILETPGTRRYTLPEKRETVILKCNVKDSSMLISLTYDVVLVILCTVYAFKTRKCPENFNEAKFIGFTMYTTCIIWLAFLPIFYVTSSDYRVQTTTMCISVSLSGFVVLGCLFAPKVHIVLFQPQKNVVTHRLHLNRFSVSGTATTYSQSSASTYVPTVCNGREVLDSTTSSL

Regarding `O=C(c1ccc(C#Cc2cccc(F)c2)cn1)N1CC2CC2C1` (stereo unspecified), the “glutamate EC50 in presence of 10 uM compound” value is “inactive”.
